# Data published in ChEMBL document CHEMBL1123204, “Nucleosides. 136. Synthesis and antiviral effects of several 1-(2-deoxy-2-fluoro-beta-D-arabinofuranosyl)-5-alkyluracils. Some structure-activity relationships” (J Med Chem, 1986).
# Experiments:
# Vero [1] = experiment: (§1) Compound was tested for antiviral activity against Herpes simplex virus-2 (Strain G) in vero cells by plaque reduction assay.; assay type: functional, Chlorocebus sabaeus
# Vero [2] = experiment: (§2) Compound was tested for antiviral activity against Herpes simplex virus-1 (Strain F) in vero cells by plaque reduction assay.; assay type: functional; conditions: Chlorocebus sabaeus, read-out: ED50 (the source's name)
# Vero [3] = experiment: as §2; assay type: functional, Chlorocebus sabaeus
# Vero [4] = experiment: as §1; assay type: functional; conditions: Chlorocebus sabaeus, read-out: ED50 (the source's name)
# [5] = Theuraptic Index: ratio of ID 50 / ED 90 of compound against HSV 1; assay type: functional
# Method in brief: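 Index computed as cytotoxic ID50 over antiviral ED90. Antiviral activity was measured against HSV-1 (strain F) by plaque-reduction assay in Vero cells. Cytotoxicity was measured in rapidly dividing Vero cells.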
# [6] = Theuraptic Index: ratio of ID 50 / ED 90 of compound against HSV 2; assay type: functional
# Method in brief: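 Index computed as cytotoxic ID50 over antiviral ED90. Antiviral activity was measured against HSV-2 (strain G) by plaque-reduction assay in Vero cells. Cytotoxicity was measured in rapidly dividing Vero cells.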
SMILES,ED90 (Vero [1]),EC50 (Vero [2]),ED90 (Vero [3]),EC50 (Vero [4]),TI [5],TI [6]
CCC(C)c1cn([C@@H]2O[C@H](CO)[C@@H](O)[C@@H]2F)c(=O)[nH]c1=O (some centres undefined),>400 µM,15.6 µM,305 µM,> 400 µM,,
CCCCc1cn([C@@H]2O[C@H](CO)[C@@H](O)[C@@H]2F)c(=O)[nH]c1=O,40.3 µM,11.1 µM,76 µM,15.9 µM,> 11,> 20
CCCc1cn([C@@H]2O[C@H](CO)[C@@H](O)[C@@H]2F)c(=O)[nH]c1=O,7.58 µM,0.48 µM,4.27 µM,0.9 µM,551,310
CC(C)Cc1cn([C@@H]2O[C@H](CO)[C@@H](O)[C@@H]2F)c(=O)[nH]c1=O,422 µM,28.7 µM,92.7 µM,113 µM,,
CC(C)c1cn([C@@H]2O[C@H](CO)[C@@H](O)[C@@H]2F)c(=O)[nH]c1=O,72.3 µM,1 µM,8.7 µM,13 µM,> 92,> 11
CCc1cn([C@@H]2O[C@H](CO)[C@@H](O)[C@@H]2F)c(=O)[nH]c1=O,0.96 µM,0.024 µM,0.26 µM,0.24 µM,6540,1770
C=CCc1cn([C@@H]2O[C@H](CO)[C@@H](O)[C@@H]2F)c(=O)[nH]c1=O,29.7 µM,3.3 µM,21.3 µM,6 µM,73,52
Cc1cn([C@@H]2O[C@H](CO)[C@@H](O)[C@@H]2F)c(=O)[nH]c1=O [5-METHYL-2'-FLUOROARAURACIL],0.09 µM,0.018 µM,0.047 µM,0.023 µM,59,31
